Calls of active or inactive are those of the source.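 Rule for the calls, unless noted: active = inhibition of the reporter signal at or above 50%; inactive = inhibition below 50%.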
Key:
[1] = inhibitors of TNFa-induced NFkB p65 translocation, primary screen, imaging, HUVEC, MLSMR starter and 10KST1 sets (AID 438;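 active = inhibition above 20% together with a positive visual image hit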;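 note: compound added about 3h40 before a 20 min TNFalpha stimulation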;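 for inhibition: signal is the nuclear over cytoplasmic p65 intensity ratio per well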); settings: HUVEC TNFa-induced p65 nuclear translocation; cell count: measured here: nuclei count (cytotoxicity indicator), at 2.08 µM; inhibition: at 2 µM, stronger effect = higher value, 0% TNFa-plus-vehicle, 100% no-TNFa wells
[2] = reduction of polyQ htt aggregates in cells – imaging, exon1htt(103Q)mCFP cells, high-content imaging, primary screen (AID 483;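 active = visual image review flags a hit and inhibition of aggregation exceeds 20%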;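 note: compound exposure lasted 3 days before fixation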;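 for nuclei count: percent of the per-plate median nuclei count of sample wells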); settings: exon1htt(103Q)mCFP cell line, aggregate imaging, at 2 µM; inhibition of aggregation: stronger effect = higher value; nuclei count: measured here: cell count, toxicity
[3] = endothelial E-selectin expression blockers – imaging, HUVEC, immunofluorescence, MLSMR starter and 10KST1 sets, primary screen (AID 487;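 active = visually confirmed hit in the image check and inhibition above 20%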;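 for inhibition: signal is fraction of cell area covered by stained E-selectin grains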;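 for nuclei count: 100% = median nuclei count of all wells on the same plate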); settings: HUVEC TNFalpha-induced E-selectin immunofluorescence imaging, at 2 µM; inhibition: stronger effect = higher value; nuclei count: measured here: cell number, toxicity
[4] = molecular target: Voltage-gated potassium channel subunit beta-2 (Rattus norvegicus) (UniProt P62483); test: inhibitors of rat Kvbeta2 reductase activity – biochemical, NADPH fluorescence, primary screen (AID 622;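 active = fluorescence slope higher than the sample average by over 3 SD, cut at about -0.22 in these data, passing the limit was not always enough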;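 note: slope of raw intensity against log time taken from 70 to 1610 s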); settings: recombinant KvBeta, 4-cyanobenzaldehyde reduction, at 10 µM, stronger effect = higher value
[5] = molecular target: Voltage-gated potassium channel subunit beta-2 (Rattus norvegicus) (UniProt P62483); test: enhancers of rat Kvbeta2 NADPH turnover – biochemical, NADPH fluorescence, primary screen (AID 623;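 active = NADPH fluorescence slope more negative than the mean of all samples by about 3 SD, 99.7% confidence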;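 note: fluorescence intensity change per second fitted from 20 to 320 s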); settings: Recombinant KvBeta, NADPH fluorescence decrease slope, 10 min; at 10 µM; stronger effect = lower value
[6] = molecular target: Muscarinic acetylcholine receptor M4 (Homo sapiens) (UniProt P08173); test: M4-linked GIRK flux change, two-sided – cell-based, HEK293 M4/GIRK, thallium flux, BTC-AM, M4 allosteric agonist project, primary screen (AID 625;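 active = fluorescence slope after compound addition differing from the mean of all tested samples at 99.7% confidence, mostly higher but some lower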;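 note: thallium influx through GIRK channels coupled to M4 in HEK293 cells with BTC-AM dye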); settings: at 10 µM, actives lie on both sides
Summary of the method: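 System: HEK293 cells with M4 receptor and GIRK channels | Incubation: Cells overnight at 37 °C, BTC-AM loading 1 h, reads 2 min total | Technique: Kinetic BTC-AM fluorescence sampled at 1 Hz, 10 s pre-addition baseline | Measure: Post-addition slope, 15–24 s, of baseline-normalized fluorescence | Control set: Carbachol positive, DMSO negative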

[7] = blockers of RIG-like receptor reporter activation – cell-based, Sendai virus stimulus, luciferase, 10K MLSCN set, TLR/RLR signaling modifier project, primary screen (AID 602276;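 active = inhibition at or above 50% at 10 µM; inactive = inhibition below 50%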;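 note: firefly luciferase from ISG56 promoter only with Renilla not read in this screen; 0% = Sendai virus plus DMSO and 100% = medium plus DMSO without virus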); settings: HEK293 RL24 IRF3 luciferase reporter, at 10 µM, stronger effect = higher value
[8] = TLR3 IRF3 reporter activation blockers – cell-based, poly I:C stimulus, luciferase, 10K MLSCN set, primary screen (AID 602277); settings: HEK293-TLR3 RL24 IRF3 luciferase reporter, at 10 µM, stronger effect = higher value

Chain of Muscarinic acetylcholine receptor M4 (Homo sapiens) (P08173 whole entry, looked up): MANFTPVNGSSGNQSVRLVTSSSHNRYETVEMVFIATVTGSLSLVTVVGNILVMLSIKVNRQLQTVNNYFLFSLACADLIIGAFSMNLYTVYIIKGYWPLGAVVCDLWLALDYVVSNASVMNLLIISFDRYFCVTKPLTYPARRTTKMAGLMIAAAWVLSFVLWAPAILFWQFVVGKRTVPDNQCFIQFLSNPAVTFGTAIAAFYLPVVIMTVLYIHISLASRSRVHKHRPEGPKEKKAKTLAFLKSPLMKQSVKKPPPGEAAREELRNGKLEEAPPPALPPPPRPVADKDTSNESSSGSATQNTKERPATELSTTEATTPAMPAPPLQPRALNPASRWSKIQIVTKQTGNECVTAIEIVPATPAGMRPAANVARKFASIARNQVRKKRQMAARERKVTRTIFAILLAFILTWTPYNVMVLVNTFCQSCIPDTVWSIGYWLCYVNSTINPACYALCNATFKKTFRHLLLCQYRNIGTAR
Chain of Voltage-gated potassium channel subunit beta-2 (Rattus norvegicus) (P62483 whole entry, looked up): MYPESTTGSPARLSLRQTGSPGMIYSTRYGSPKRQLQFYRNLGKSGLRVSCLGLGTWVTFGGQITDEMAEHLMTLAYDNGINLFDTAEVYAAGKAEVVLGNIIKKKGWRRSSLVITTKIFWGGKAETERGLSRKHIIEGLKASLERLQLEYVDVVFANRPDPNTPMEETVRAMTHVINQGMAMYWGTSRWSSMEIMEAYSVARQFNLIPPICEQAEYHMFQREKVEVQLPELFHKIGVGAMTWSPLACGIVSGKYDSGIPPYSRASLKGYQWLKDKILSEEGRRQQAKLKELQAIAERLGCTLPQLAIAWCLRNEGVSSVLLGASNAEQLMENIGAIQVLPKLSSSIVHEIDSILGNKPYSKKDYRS

CC(=O)Nc1ccc(Cl)cc1C(=O)O
cell count [1]: 236 | inhibition [1]: 1.3% (inactive) | inhibition of aggregation [2]: -13.3% (inactive) | nuclei count [2]: 74.7% | inhibition [3]: 35.3% (inactive) | nuclei count [3]: 74.6% | fluorescence slope [4]: -0.519 (inactive) | NADPH fluorescence slope [5]: 8e-06 (inactive) | fluorescence slope [6]: 0.00503 (inactive) | inhibition [7]: 20.8% (inactive) | inhibition [8]: 16.7% (inactive)

Cc1ccc(C)c(-c2nc3cc(N)ccc3o2)c1
cell count [1]: 407 | inhibition [1]: 12.5% (inactive) | inhibition of aggregation [2]: 20.6% (inactive) | nuclei count [2]: 97.9% | inhibition [3]: -435% (inactive) | nuclei count [3]: 124% | fluorescence slope [4]: -0.0313 (active) | NADPH fluorescence slope [5]: -3e-06 (inactive) | fluorescence slope [6]: 0.00545 (inactive) | inhibition [7]: 4.93% (inactive) | inhibition [8]: 1.69% (inactive)

Cc1nc2c(=O)oc3ccccc3c2n1-c1ccccc1
cell count [1]: 579 | inhibition [1]: 2.9% (inactive) | inhibition of aggregation [2]: 30.6% (inactive) | nuclei count [2]: 90.3% | inhibition [3]: 33% (inactive) | nuclei count [3]: 30.7% | fluorescence slope [4]: -0.519 (inactive) | NADPH fluorescence slope [5]: -3.7e-05 (inactive) | fluorescence slope [6]: 0.0052 (inactive) | inhibition [7]: 12.7% (inactive) | inhibition [8]: 23.7% (inactive)

CC1(C)NC(=O)N(CCCOc2ccc(Br)cc2Cl)C1=O
cell count [1]: 278 | inhibition [1]: -10% (inactive) | inhibition of aggregation [2]: -8.8% (inactive) | nuclei count [2]: 110% | inhibition [3]: -4.9% (inactive) | nuclei count [3]: 119% | fluorescence slope [4]: -0.458 (inactive) | NADPH fluorescence slope [5]: -2.9e-06 (inactive) | fluorescence slope [6]: 0.00559 (inactive) | inhibition [7]: -28.8% (inactive) | inhibition [8]: -113% (inactive)

Cc1c(C(=O)O)sc2ncn(C)c(=O)c12
cell count [1]: 745 | inhibition [1]: 2.8% (inactive) | inhibition of aggregation [2]: -9% (inactive) | nuclei count [2]: 116% | inhibition [3]: 21% (inactive) | nuclei count [3]: 106% | fluorescence slope [4]: -0.553 (inactive) | NADPH fluorescence slope [5]: -2.2e-05 (inactive) | fluorescence slope [6]: 0.00525 (inactive) | inhibition [7]: 2.12% (inactive) | inhibition [8]: -1.59% (inactive)

CCOc1ccc(C(=O)N(Cc2ccc(N(C)C)cc2)C2CCS(=O)(=O)C2)cc1 (centres undefined)
cell count [1]: 249 | inhibition [1]: -12.2% (inactive) | inhibition of aggregation [2]: 2.5% (inactive) | nuclei count [2]: 75% | inhibition [3]: -56.2% (inactive) | nuclei count [3]: 96.7% | fluorescence slope [4]: -0.618 (inactive) | NADPH fluorescence slope [5]: -3.1e-05 (inactive) | fluorescence slope [6]: 0.00328 (inactive) | inhibition [7]: 19.7% (inactive) | inhibition [8]: 23.5% (inactive)

Cc1ccc(C)c(-c2nc3ccc(N)cc3[nH]2)c1
cell count [1]: 340 | inhibition [1]: 3.9% (inactive) | inhibition of aggregation [2]: 30.3% (inactive) | nuclei count [2]: 77.7% | inhibition [3]: -114% (inactive) | nuclei count [3]: 100% | fluorescence slope [4]: -0.0465 (active) | NADPH fluorescence slope [5]: -3.5e-05 (inactive) | fluorescence slope [6]: 0.00338 (inactive) | inhibition [7]: 15.4% (inactive) | inhibition [8]: -9.14% (inactive)

Cc1ccc(C)c(N2C(=O)CN=C2Nc2ccccc2Cl)c1
cell count [1]: 441 | inhibition [1]: 14.6% (inactive) | inhibition of aggregation [2]: 0.8% (inactive) | nuclei count [2]: 96.7% | inhibition [3]: 18.2% (inactive) | nuclei count [3]: 113% | fluorescence slope [4]: -0.577 (inactive) | NADPH fluorescence slope [5]: -4.1e-05 (inactive) | fluorescence slope [6]: 0.00593 (inactive) | inhibition [7]: 13% (inactive) | inhibition [8]: 24.3% (inactive)

Cn1c(-c2ccc(F)cc2)cnc1NCc1ccccc1
cell count [1]: 710 | inhibition [1]: -2.3% (inactive) | inhibition of aggregation [2]: 21% (inactive) | nuclei count [2]: 74.6% | inhibition [3]: -25.9% (inactive) | nuclei count [3]: 125% | fluorescence slope [4]: -0.471 (inactive) | NADPH fluorescence slope [5]: -3e-06 (inactive) | fluorescence slope [6]: 0.0028 (inactive) | inhibition [7]: 6.58% (inactive) | inhibition [8]: -8.43% (inactive)

COc1cc(OC)c(C(=O)Nc2ncn[nH]2)cc1OC
cell count [1]: 667 | inhibition [1]: -1.1% (inactive) | inhibition of aggregation [2]: -12% (inactive) | nuclei count [2]: 107% | inhibition [3]: -95.9% (inactive) | nuclei count [3]: 108% | fluorescence slope [4]: -0.537 (inactive) | NADPH fluorescence slope [5]: -0.000156 (inactive) | fluorescence slope [6]: 0.00435 (inactive) | inhibition [7]: 17.7% (inactive) | inhibition [8]: 19.5% (inactive)

COc1ccc(-c2cc3nc4n(c(=O)c3s2)CCC4)cc1
cell count [1]: 433 | inhibition [1]: 3% (inactive) | inhibition of aggregation [2]: 4.8% (inactive) | nuclei count [2]: 88.6% | inhibition [3]: -96.4% (inactive) | nuclei count [3]: 139% | fluorescence slope [4]: -0.467 (inactive) | NADPH fluorescence slope [5]: -3.4e-05 (inactive) | fluorescence slope [6]: 0.0055 (inactive) | inhibition [7]: 12.2% (inactive) | inhibition [8]: -34.7% (inactive)

O=c1oc2ccccc2n1CCc1ccccc1
cell count [1]: 470 | inhibition [1]: -4.6% (inactive) | inhibition of aggregation [2]: 0% (inactive) | nuclei count [2]: 88.3% | inhibition [3]: -76.9% (inactive) | nuclei count [3]: 238% | fluorescence slope [4]: -0.522 (inactive) | NADPH fluorescence slope [5]: -0.000209 (inactive) | fluorescence slope [6]: 0.00443 (inactive) | inhibition [7]: -4.32% (inactive) | inhibition [8]: -4.85% (inactive)

CCC(=O)N1CCc2cc(Br)cc(S(=O)(=O)C3(C(=O)OC)CC3)c21
cell count [1]: 469 | inhibition [1]: 2.5% (inactive) | inhibition of aggregation [2]: -5.1% (inactive) | nuclei count [2]: 98.8% | inhibition [3]: 3.4% (inactive) | nuclei count [3]: 97.1% | fluorescence slope [4]: -0.554 (inactive) | NADPH fluorescence slope [5]: -3.7e-05 (inactive) | fluorescence slope [6]: 0.00618 (inactive) | inhibition [7]: 17% (inactive) | inhibition [8]: 18% (inactive)

CCC(C)N=C1SCC(C)(/C=N/O)S1 (centres undefined)
cell count [1]: 367 | inhibition [1]: -7.2% (inactive) | inhibition of aggregation [2]: 16.5% (inactive) | nuclei count [2]: 80.1% | inhibition [3]: -31.5% (inactive) | nuclei count [3]: 122% | fluorescence slope [4]: -0.55 (inactive) | NADPH fluorescence slope [5]: -6.5e-05 (inactive) | fluorescence slope [6]: 0.00292 (inactive) | inhibition [7]: 9.86% (inactive) | inhibition [8]: 2.1% (inactive)

O=C(CCCn1ncn2c(cc3occc32)c1=O)N1CCc2ccccc2C1
cell count [1]: 363 | inhibition [1]: -0.7% (inactive) | inhibition of aggregation [2]: 4.2% (inactive) | nuclei count [2]: 93.3% | inhibition [3]: -81.7% (inactive) | nuclei count [3]: 101% | fluorescence slope [4]: -0.484 (inactive) | NADPH fluorescence slope [5]: -0.00018 (inactive) | fluorescence slope [6]: 0.00605 (inactive) | inhibition [7]: 8.38% (inactive) | inhibition [8]: 8.89% (inactive)

COC(=O)c1ccc(CNC(=O)COc2ccccc2Br)o1
cell count [1]: 712 | inhibition [1]: -13.6% (inactive) | inhibition of aggregation [2]: -7.2% (inactive) | nuclei count [2]: 110% | inhibition [3]: 0.2% (inactive) | nuclei count [3]: 81.7% | fluorescence slope [4]: -0.556 (inactive) | NADPH fluorescence slope [5]: -8.6e-06 (inactive) | fluorescence slope [6]: 0.00463 (inactive) | inhibition [7]: 5.53% (inactive) | inhibition [8]: 1.32% (inactive)

CC(C(=O)N1CCCCC1)n1sc2ccccc2c1=O (centres undefined)
cell count [1]: 355 | inhibition [1]: -10.8% (inactive) | inhibition of aggregation [2]: -13.5% (inactive) | nuclei count [2]: 111% | inhibition [3]: -96.4% (inactive) | nuclei count [3]: 109% | fluorescence slope [4]: -0.479 (inactive) | NADPH fluorescence slope [5]: -0.000258 (inactive) | fluorescence slope [6]: 0.00498 (inactive) | inhibition [7]: -14.1% (inactive) | inhibition [8]: -35.6% (inactive)

O=S(=O)(c1ccc2c(c1)OCCO2)N(Cc1ccc(F)cc1)Cc1nnc(-c2cccs2)o1
cell count [1]: 383 | inhibition [1]: -21.4% (inactive) | inhibition of aggregation [2]: -14.7% (inactive) | nuclei count [2]: 106% | inhibition [3]: -14.4% (inactive) | nuclei count [3]: 119% | fluorescence slope [4]: -0.543 (inactive) | NADPH fluorescence slope [5]: -0.000116 (inactive) | fluorescence slope [6]: 0.00797 (inactive) | inhibition [7]: 13.3% (inactive) | inhibition [8]: 26.7% (inactive)

Cc1nc(NC(=O)C2CC3CCCC(C2)C3=O)sc1C (centres undefined)
cell count [1]: 411 | inhibition [1]: 4.4% (inactive) | inhibition of aggregation [2]: -32.5% (inactive) | nuclei count [2]: 110% | inhibition [3]: -36.5% (inactive) | nuclei count [3]: 106% | fluorescence slope [4]: -0.581 (inactive) | NADPH fluorescence slope [5]: -4.4e-05 (inactive) | fluorescence slope [6]: 0.00306 (inactive) | inhibition [7]: -54.4% (inactive) | inhibition [8]: -87.2% (inactive)

— PubChem BioAssay
